Experimental data taken from ChEMBL document CHEMBL1944532, “Synthesis and evaluation of anticancer activity of some novel 6-aryl-2-(p-sulfamylphenyl)-pyridazin-3(2H)-ones” (Eur J Med Chem, 2012).
Active and inactive are the calls of the source. The rule behind the calls is not given here.

Legend:
[1] = system: SF-539; test: Cytotoxicity against human SF539 cells after 48 hrs by SRB assay; format: functional; conditions: SF-539, 48 h
Method in brief: (§1)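 NCI five-dose screen on the ~60-line human tumor panel. Cells grown in RPMI-1640 with 5% fetal calf serum and 2 mM L-glutamine, seeded at line-dependent density and preincubated 24 h. Compound added from DMSO at 10-fold dilutions from 10^-4 to 10^-8 M, continuous exposure 48 h. Growth read by sulforhodamine B protein stain. GI50, TGI and LC50 derived per line.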

[2] = system: HT-29; test: Cytotoxicity against human HT-29 cells assessed as cell growth at 10 uM after 48 hrs by SRB assay; format: functional; conditions: HT-29, 48 h, read-out: Activity
Method in brief: (§2)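 NCI primary single-dose screen at 10^-5 M against the ~60 human tumour cell line panel. Cells grown in RPMI-1640 with 5% fetal calf serum and 2 mM L-glutamine and pre-incubated 24 h before compound addition. Compound added from DMSO solution with 48 h exposure. Growth read by sulforhodamine B protein staining.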

[3] = system: SK-MEL-28; test: Cytotoxicity against human SK-MEL-28 cells assessed as cell growth at 10 uM after 48 hrs by SRB assay; format: functional; conditions: SK-MEL-28, 48 h, read-out: Activity
Method in brief: (§3)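 NCI primary one-dose screen at 10^-5 M against the full panel of about 60 human tumour cell lines, run to the NCI Drug Evaluation Branch protocol.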

[4] = system: OVCAR-4; test: Cytotoxicity against human OVCAR4 cells assessed as cell growth at 10 uM after 48 hrs by SRB assay; format: functional; conditions: OVCAR-4, 48 h, read-out: Activity
Method in brief: (§4)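 NCI primary single-dose screen at 10^-5 M against the full panel of about 60 human tumor cell lines. Cells were in RPMI-1640 with 5% fetal calf serum and 2 mM L-glutamine and preincubated 24 h. Compound was given in DMSO with 48 h exposure. Growth was estimated by sulforhodamine B protein assay.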

[5] = system: Hs-578T; test: Cytotoxicity against human Hs578T cells after 48 hrs by SRB assay; format: functional
Method in brief: (§5)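 NCI ~60-line panel in RPMI-1640 with 5% fetal calf serum and 2 mM L-glutamine, pre-incubated 24 h. Compound in DMSO tested at five 10-fold concentrations (10^-4 to 10^-8 M) with 48 h continuous exposure. Growth measured by sulforhodamine B protein assay. GI50 (50% net growth inhibition), TGI (total inhibition) and LC50 (50% net cell death) derived from dose-response.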

[6] = system: HOP-62; test: Cytotoxicity against human HOP62 cells after 48 hrs by SRB assay; format: functional; conditions: HOP-62, 48 h; method in brief: as §5
[7] = system: U-251; test: Cytotoxicity against human U251 cells assessed as cell growth at 10 uM after 48 hrs by SRB assay; format: functional; conditions: U-251, 48 h, read-out: Activity; method in brief: as §3
[8] = system: MDA-MB-231; test: Cytotoxicity against human MDA-MB-231 cells assessed as cell growth at 10 uM after 48 hrs by SRB assay; format: functional; conditions: MDA-MB-231, 48 h, read-out: Activity; method in brief: as §4
[9] = system: NCI/ADR-RES; test: Cytotoxicity against human NCI/ADR-RES cells after 48 hrs by SRB assay; format: functional; method in brief: as §1
[10] = system: A498; test: Cytotoxicity against human A498 cells assessed as cell growth at 10 uM after 48 hrs by SRB assay; format: functional; conditions: A498, 48 h, read-out: Activity; method in brief: as §2
[11] = system: DU-145; test: Cytotoxicity against human DU145 cells after 48 hrs by SRB assay; format: functional; conditions: DU-145, 48 h; method in brief: as §5
[12] = system: HT-29; test: Cytotoxicity against human HT-29 cells after 48 hrs by SRB assay; format: functional; conditions: HT-29, 48 h; method in brief: as §5
[13] = system: HL-60(TB); test: Cytotoxicity against human HL-60(TB) cells after 48 hrs by SRB assay; format: functional; conditions: HL-60, 48 h
Method in brief: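 NCI 60-cell-line screen, five-dose assay: cells in RPMI1640 (printed "PMI1640") with 5% fetal calf serum and 2 mM L-glutamine, pre-incubated 24 h before compound addition. Compound in DMSO at 10-4, 10-5, 10-6, 10^-7 and 10^-8 M; continuous 48 h exposure. Growth estimated by sulforhodamine B protein assay; log GI50, TGI and LC50 derived from dose-response.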

[14] = system: OVCAR-8; test: Cytotoxicity against human OVCAR8 cells after 48 hrs by SRB assay; format: functional; conditions: OVCAR-8, 48 h; method in brief: as §1
[15] = system: UACC-257; test: Cytotoxicity against human UACC257 cells assessed as cell growth at 10 uM after 48 hrs by SRB assay; format: functional; conditions: UACC-257, 48 h, read-out: Activity; method in brief: as §3
[16] = system: RXF 393; test: Cytotoxicity against human RXF393 cells assessed as cell growth at 10 uM after 48 hrs by SRB assay; format: functional; conditions: RXF 393, 48 h, read-out: Activity; method in brief: as §4
[17] = system: U-251; test: Antitumor activity against human U251 cells implanted in mouse dosed qd for 4 days by formazan dye-based hollow fiber assay; format: functional, organism-based
Method in brief: (§6)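 Cells grown inside polyvinylidene fluoride hollow fibers; each line implanted into both intraperitoneal and subcutaneous compartments in mice. Compound given ip at two doses on a QD x 4 schedule. Fibers then recovered and viable cell mass measured by formazan dye conversion. Scored 2 per dose giving ≥50% reduction in viable cell mass (%T/C 50).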

[18] = system: Malme-3M; test: Cytotoxicity against human MALME-3M cells assessed as cell growth at 10 uM after 48 hrs by SRB assay; format: functional; conditions: read-out: Activity; method in brief: as §4
[19] = system: MCF7; test: Cytotoxicity against human MCF7 cells assessed as cell growth at 10 uM after 48 hrs by SRB assay; format: functional; conditions: MCF7, 48 h, read-out: Activity; method in brief: as §4
[20] = system: SW-620; test: Antitumor activity against human SW620 cells implanted in mouse dosed qd for 4 days by formazan dye-based hollow fiber assay; format: functional, organism-based; method in brief: as §6
[21] = system: UACC-62; test: Cytotoxicity against human UACC62 cells assessed as cell growth at 10 uM after 48 hrs by SRB assay; format: functional; conditions: UACC-62, 48 h, read-out: Activity; method in brief: as §3
[22] = system: MDA-MB-435; test: Antitumor activity against human MDA-MB-435 cells implanted in mouse dosed qd for 4 days by formazan dye-based hollow fiber assay; format: functional, organism-based; method in brief: as §6
[23] = system: NCI-H23; test: Cytotoxicity against human NCI-H23 cells assessed as cell growth at 10 uM after 48 hrs by SRB assay; format: functional; conditions: NCI-H23, 48 h, read-out: Activity; method in brief: as §4

Q: What does the source list for `CCc1ccc(-c2ccc(=O)n(-c3ccc(S(N)(=O)=O)cc3)n2)cc1`?
A: LC50 [1]: > 100 µM; GI50 ([1]; read-out: GI50): 1840 nM; GI50 ([1]; read-out: pGI50 (converted)): 1820 nM; TGI ([1]; read-out: pTGI (converted)): 22.9 µM; growth at 10 µM [2]: 11.8%; growth at 10 µM [3]: 49.4%; growth at 10 µM [4]: 74.5%; LC50 (50% net cell kill) [5]: > 100 µM; GI50 ([5]; read-out: GI50): 1030 nM; GI50 ([5]; read-out: pGI50 (converted)): 1020 nM; TGI ([5]; read-out: pTGI (converted)): 17 µM; LC50 [6]: 70.8 µM; GI50 ([6]; read-out: GI50): 2480 nM; GI50 ([6]; read-out: pGI50 (converted)): 2450 nM; TGI ([6]; read-out: pTGI (converted)): 22.4 µM; growth at 10 µM [7]: 35%; growth at 10 µM [8]: 66.8%; LC50 [9]: > 100 µM; GI50 ([9]; read-out: GI50): 314 nM; GI50 ([9]; read-out: pGI50 (converted)): 316 nM; TGI ([9]; read-out: pTGI (converted)): 12.9 µM; growth at 10 µM [10]: 40.3%; LC50 [11]: > 100 µM; GI50 ([11]; read-out: GI50): 13.8 µM; GI50 ([11]; read-out: pGI50 (converted)): 13.8 µM; TGI ([11]; read-out: pTGI): > 100 µM; LC50 [12]: > 100 µM; GI50 ([12]; read-out: GI50): 436 nM; GI50 ([12]; read-out: pGI50 (converted)): 437 nM; TGI ([12]; read-out: pTGI): > 100 µM; LC50 [13]: > 100 µM; GI50 ([13]; read-out: GI50): 376 nM; GI50 ([13]; read-out: pGI50 (converted)): 380 nM; TGI ([13]; read-out: pTGI (converted)): 3.02 µM; LC50 [14]: > 100 µM; GI50 ([14]; read-out: GI50): 11 µM; GI50 ([14]; read-out: pGI50 (converted)): 11 µM; TGI ([14]; read-out: pTGI): > 100 µM; growth at 10 µM [15]: 22.3%; growth at 10 µM [16]: -31.8%; Activity [17]: inactive; growth at 10 µM [18]: 35.6%; growth at 10 µM [19]: 30.1%; Activity [20]: inactive; growth at 10 µM [21]: 38.5%; Activity [22]: inactive; growth at 10 µM [23]: 59.9%
